Experimental data published in ChEMBL document CHEMBL1156430, “Identification of NVP-TAE684, a potent, selective, and efficacious inhibitor of NPM-ALK” (Proc Natl Acad Sci U S A, 2007).

How the values were obtained:
[1] = Induction of apoptosis in mouse Ba/F3 NPM-ALK cells at 50 nM after 48 hrs by annexin V assay; format: functional
In short: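 Parental Ba/F3 (with IL-3), Ba/F3 NPM-ALK or SU-DHL-1 cells treated with 50 nM or DMSO for 48 h. Annexin V/7-AAD staining read by flow cytometry; percent Annexin V-positive cells counted.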

[2] = target: Nucleophosmin (Mus musculus) (UniProt Q61937); experiment: Inhibition of NPM-ALK in mouse Ba/F3 NPM-ALK cells at 50 nM; format: cell-based; settings: TDE = time-dependent effect
[3] = target: Signal transducer and activator of transcription 3 (Homo sapiens) (UniProt P40763); experiment: Inhibition of STAT3 in human Karpas299 cells at 50 nM; format: cell-based; settings: KARPAS-299, TDE = time-dependent effect
In short: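 Ba/F3 NPM-ALK or Karpas-299 cells held at 50 nM for times from 15 min onward. Phospho-NPM-ALK and phospho-STAT3 read by Western blot.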

[4] = Elimination half life in human Karpas299 cells xenografted SCID beige mouse at 20 mg/kg, po; format: ADME, organism-based, KARPAS-299; set-up: dose 20 mg/kg, route oral; settings: in vivo
In short: (§1)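 Mice given a single oral dose of 20 mg/kg as a solution in 10% 1-methyl-2-pyrrolidinone/90% PEG 300. Plasma levels measured to give Cmax, bioavailability and elimination half-life.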

[5] = Bioavailability in human Karpas299 cells xenografted SCID beige mouse at 20 mg/kg; format: ADME, organism-based, KARPAS-299; settings: in vivo; in short: as §1
[6] = Antiproliferative activity against mouse Ba/F3 NPM-ALK cells assessed as luciferase expression after 2 to 3 days; format: functional, cell-based
In short: (§2)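 Ba/F3 cells carrying luciferase, either parental (with IL-3) or transformed by NPM-ALK or TEL-kinase fusions, 25,000 per well with serial dilutions or DMSO for 2–3 days. Bright-Glo luminescence taken as proliferation/survival. IC50 from curve fit.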

[7] = Cytotoxicity against mouse parental Ba/F3 cells assessed as luciferase expression up to 1 uM after 2 to 3 days; format: cell-based; settings: baf3; in short: as §2
[8] = test system: KARPAS-299; experiment: Antiproliferative activity against human Karpas299 cells assessed as luciferase expression after 72 hrs; format: functional, cell-based; settings: KARPAS-299, 72 h
In short: (§3)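 Luciferase-expressing Karpas-299 or SU-DHL-1 cells, 25,000 per well, exposed to serial dilutions or DMSO for 72 h. Bright-Glo luminescence normalized to DMSO wells as percent survival. IC50 from curve fit.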

[9] = test system: SU-DHL-1; experiment: Antiproliferative activity against human SUDHL1 cells assessed as luciferase expression after 72 hrs; format: functional, cell-based; settings: SU-DHL-1, 72 h; in short: as §3
[10] = target: Nucleophosmin (Mus musculus) (UniProt Q61937); experiment: Inhibition of NPM-ALK autophosphorylation in mouse Ba/F3 NPM-ALK cells after 4 hrs; format: cell-based
In short: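 Ba/F3 NPM-ALK cells exposed to a range of concentrations for 4 h. NPM-ALK autophosphorylation read by Western blot. IC50 from quantified band intensities.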

[11] = test system: BaF3; experiment: Inhibition of mouse wild type BaF3/WT Luc+ cell proliferation; format: functional, cell-based; in short: as §2
[12] = target: T1, Signal transducer and activator of transcription 5A (Homo sapiens) (UniProt P42229); experiment: Inhibition of STAT5 phosphorylation in human Karpas299 cells; format: cell-based; settings: KARPAS-299
T1 sequence (whole entry): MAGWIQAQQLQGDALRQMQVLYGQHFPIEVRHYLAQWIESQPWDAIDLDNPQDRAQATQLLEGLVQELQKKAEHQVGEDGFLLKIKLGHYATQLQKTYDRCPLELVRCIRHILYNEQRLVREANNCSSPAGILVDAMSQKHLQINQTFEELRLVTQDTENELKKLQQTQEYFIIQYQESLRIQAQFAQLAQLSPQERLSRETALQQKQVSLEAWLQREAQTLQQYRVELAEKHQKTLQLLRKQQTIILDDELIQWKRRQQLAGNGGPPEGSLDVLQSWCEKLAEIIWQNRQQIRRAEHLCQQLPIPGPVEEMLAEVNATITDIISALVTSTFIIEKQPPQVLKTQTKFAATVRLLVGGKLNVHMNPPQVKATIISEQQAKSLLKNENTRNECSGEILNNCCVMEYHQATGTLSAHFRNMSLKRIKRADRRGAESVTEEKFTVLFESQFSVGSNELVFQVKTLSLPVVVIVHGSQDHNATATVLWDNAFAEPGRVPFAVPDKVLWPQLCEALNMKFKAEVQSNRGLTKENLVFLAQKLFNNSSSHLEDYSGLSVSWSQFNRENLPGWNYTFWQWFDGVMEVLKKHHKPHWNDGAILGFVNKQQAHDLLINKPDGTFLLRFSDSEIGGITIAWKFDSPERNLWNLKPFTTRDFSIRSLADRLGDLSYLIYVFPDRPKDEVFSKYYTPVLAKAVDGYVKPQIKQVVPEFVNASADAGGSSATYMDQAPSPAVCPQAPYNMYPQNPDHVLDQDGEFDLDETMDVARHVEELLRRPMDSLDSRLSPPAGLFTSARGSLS
In short: (§4)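 Ba/F3 NPM-ALK, Karpas-299 or SU-DHL-1 cells treated for 4 h with DMSO or increasing concentrations. STAT3 and STAT5 phosphorylation read by Western blot of lysates.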

[13] = target: Signal transducer and activator of transcription 3 (Mus musculus) (UniProt P42227); experiment: Inhibition of STAT3 phosphorylation in mouse Ba/F3 NPM-ALK cells; format: cell-based; in short: as §4
[14] = target: Signal transducer and activator of transcription 3 (Homo sapiens) (UniProt P40763); experiment: Inhibition of STAT3 phosphorylation in human Karpas299 cells; format: cell-based; settings: KARPAS-299; in short: as §4
[15] = target: Signal transducer and activator of transcription 3 (Homo sapiens) (UniProt P40763); experiment: Inhibition of STAT3 phosphorylation in human SUDHL1 cells; format: cell-based; in short: as §4
[16] = target: T2, Signal transducer and activator of transcription 5A (Mus musculus) (UniProt P42230); experiment: Inhibition of STAT5 phosphorylation in mouse Ba/F3 NPM-ALK cells; format: cell-based; in short: as §4
T2 sequence (whole entry): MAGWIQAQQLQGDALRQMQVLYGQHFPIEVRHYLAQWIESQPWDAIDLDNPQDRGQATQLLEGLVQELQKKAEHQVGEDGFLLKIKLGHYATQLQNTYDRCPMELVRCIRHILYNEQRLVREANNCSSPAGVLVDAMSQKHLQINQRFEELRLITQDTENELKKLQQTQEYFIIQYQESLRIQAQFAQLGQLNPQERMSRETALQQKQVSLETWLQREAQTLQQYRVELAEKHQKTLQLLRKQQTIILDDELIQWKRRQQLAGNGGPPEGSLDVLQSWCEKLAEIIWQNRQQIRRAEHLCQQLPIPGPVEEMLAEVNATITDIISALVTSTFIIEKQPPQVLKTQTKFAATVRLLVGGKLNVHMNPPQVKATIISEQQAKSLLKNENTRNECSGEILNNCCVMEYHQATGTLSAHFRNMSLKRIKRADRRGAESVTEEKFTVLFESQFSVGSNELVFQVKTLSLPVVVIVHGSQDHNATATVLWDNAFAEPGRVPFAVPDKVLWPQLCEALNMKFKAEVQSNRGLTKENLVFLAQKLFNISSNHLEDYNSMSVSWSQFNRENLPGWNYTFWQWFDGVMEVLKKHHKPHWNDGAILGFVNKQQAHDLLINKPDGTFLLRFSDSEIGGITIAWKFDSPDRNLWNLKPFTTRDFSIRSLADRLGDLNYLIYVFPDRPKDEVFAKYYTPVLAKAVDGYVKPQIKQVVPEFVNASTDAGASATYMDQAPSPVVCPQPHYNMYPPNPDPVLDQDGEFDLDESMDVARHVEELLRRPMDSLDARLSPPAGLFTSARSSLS

[17] = target: T1, Signal transducer and activator of transcription 5A (Homo sapiens); experiment: Inhibition of STAT5 phosphorylation in human SUDHL1 cells; format: cell-based; in short: as §4

Chain of Signal transducer and activator of transcription 3 (Homo sapiens) (P40763 whole entry): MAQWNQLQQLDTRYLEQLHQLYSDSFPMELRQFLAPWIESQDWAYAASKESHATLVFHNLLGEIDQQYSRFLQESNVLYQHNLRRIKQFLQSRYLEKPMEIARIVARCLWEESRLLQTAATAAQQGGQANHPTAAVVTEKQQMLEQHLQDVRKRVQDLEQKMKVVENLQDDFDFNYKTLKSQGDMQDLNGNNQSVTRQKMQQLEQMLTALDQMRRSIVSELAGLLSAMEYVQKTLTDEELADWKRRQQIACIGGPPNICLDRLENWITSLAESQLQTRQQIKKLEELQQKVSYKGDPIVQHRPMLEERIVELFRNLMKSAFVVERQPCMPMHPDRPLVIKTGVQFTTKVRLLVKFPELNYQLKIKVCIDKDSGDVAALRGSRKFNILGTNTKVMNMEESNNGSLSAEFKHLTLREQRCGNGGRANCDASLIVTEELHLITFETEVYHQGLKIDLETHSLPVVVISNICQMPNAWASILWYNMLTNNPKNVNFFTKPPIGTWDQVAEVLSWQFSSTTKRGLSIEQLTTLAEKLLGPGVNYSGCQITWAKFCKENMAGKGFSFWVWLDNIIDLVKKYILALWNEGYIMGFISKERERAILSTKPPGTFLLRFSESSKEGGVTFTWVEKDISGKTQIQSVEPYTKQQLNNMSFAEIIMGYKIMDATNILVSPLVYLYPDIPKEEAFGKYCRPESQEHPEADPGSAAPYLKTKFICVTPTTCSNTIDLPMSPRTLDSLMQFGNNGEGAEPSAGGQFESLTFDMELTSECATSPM
Chain of Nucleophosmin (Mus musculus) (Q61937 whole entry): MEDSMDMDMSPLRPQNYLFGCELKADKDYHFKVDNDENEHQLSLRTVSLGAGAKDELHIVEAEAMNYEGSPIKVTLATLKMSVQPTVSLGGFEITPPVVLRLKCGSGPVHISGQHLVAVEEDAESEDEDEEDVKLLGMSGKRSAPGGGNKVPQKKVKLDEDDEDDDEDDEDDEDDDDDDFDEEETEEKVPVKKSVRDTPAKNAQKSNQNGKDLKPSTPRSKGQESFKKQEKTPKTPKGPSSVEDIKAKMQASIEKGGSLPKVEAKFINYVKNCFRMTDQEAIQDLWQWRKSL
Chain of Signal transducer and activator of transcription 3 (Mus musculus) (P42227 whole entry): as the sequence (P40763 whole entry) above, with E760D counted along it

What does the source list for COc1cc(N2CCC(N3CCN(C)CC3)CC2)ccc1Nc1ncc(Cl)c(Nc2ccccc2S(=O)(=O)C(C)C)n1 [TAE-684]?
Activity [1]: 85%; Activity [2]: tde; Activity [3]: tde; half-life [4]: 720 min; bioavailability [5]: 60%; IC50 [6]: 3 nM; Activity [7]: Not Active; IC50 [8]: 3 nM; IC50 [9]: 2 nM; Activity [10]: Dose-dependent effect; IC50 [11]: 2750 nM; Activity [12]: Dose-dependent effect; Activity [13]: Dose-dependent effect; Activity [14]: Dose-dependent effect; Activity [15]: Dose-dependent effect; Activity [16]: Dose-dependent effect; Activity [17]: Dose-dependent effect
